Assay outcomes (PubChem BioAssay)
Apaf-1 inh = inhibitors of human Apaf-1 apoptosome | inhibition, % at 20 µM | 0.71% of 330,000 active | reconstituted apoptosome caspase-3 activity, DEVD-Rh110 fluorescence | O14727; active = inhibition of at least 40% at 20 µM;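 also: plate controls were DMSO wells for no effect and DEVD-CHO caspase inhibitor wells for full effect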
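Material: biochemical Apaf-1 apoptosome reconstitution. Medium: Hepes buffer, pH 7.5. Also added: cytochrome c activation, bis-DEVD rhodamine 110 substrate. Timing: 30 min compound preincubation, 50 min activation, room temperature. Measured by: rhodamine 110 fluorescence at Ex 480/Em 540 nm.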
SENP8 block-1 = inhibitors of human SENP8 protease. Q96LD8. purified SENP8, Z-RLRGG-aminoluciferin cleavage, luminescence. inhibition, % at 10 µM. 1.2% of 330,000 active; in the data active = inhibition above about 50%
SENP1 inh = SENP1 (human) catalytic domain inhibition | Q9P0U3 | recombinant SENP1 catalytic domain, CyPet-SUMO1-YPet FRET cleavage | inhibition, % at 10 µM | 0.21% of 360,000 active | AID 624204;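 active = inhibition at least 30% at 10 µM, raw YFP signal under a set limit, fluorescence ratio 0.5 to 1.5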;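 also: 0% = enzyme with DMSO and 100% = no enzyme wells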
Target sequence (Q9P0U3 419-644 limits assumed): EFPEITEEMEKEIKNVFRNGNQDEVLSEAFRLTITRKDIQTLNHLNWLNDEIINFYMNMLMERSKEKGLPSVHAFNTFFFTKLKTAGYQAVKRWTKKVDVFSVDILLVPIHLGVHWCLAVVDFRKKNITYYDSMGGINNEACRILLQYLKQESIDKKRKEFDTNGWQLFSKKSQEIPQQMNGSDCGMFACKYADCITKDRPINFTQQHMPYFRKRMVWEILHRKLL
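Material: hSENP1 catalytic domain, recombinant; medium: Tris pH 8 with BME, BSA, NP40 and catalase; compound: single concentration of 10 µM compound, 0.5% DMSO final; technique: FRET read of cyan and yellow fluorescence; timing: 50 min enzyme reaction, room temperature, light-protected; reagent: SFCypet-SUMO1-SFYpet substrate at 25 nM; control set: no-enzyme low, enzyme-DMSO high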
SENP6 inh = blocks the human protease SENP6 | AID 2599 | 1.8% of 330,000 active | Recombinant SENP6 catalytic domain, aminoluciferin luminescence | inhibition, % at 10 µM | Q9GZR1;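 active = inhibition above about 50% at the single tested dose, limit read from the data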;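 also: plate controls were DMSO wells with enzyme for no effect and DMSO wells lacking enzyme for full effect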
SENP8 block-2 = blocks human SENP8 cleavage of Nedd8 substrate; Q96LD8; recombinant SENP8, Nedd8 substrate fluorescence; inhibition, % at 20 µM; 0.64% of 360,000 active; AID 602440; in the data active = inhibition mostly above about 40%, no sharp cut-off; inactive = mostly below about 27%
SENP7 block = blocks the human protease SENP7 | Q9BQF6 | inhibition, % at 5 µM | 1.5% of 330,000 active | recombinant SENP7, Z-RLRGG-aminoluciferin luminescence, 40 min;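 active = inhibition above about 50% at the single test dose, limit read from the data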;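 also: plate controls were DMSO with enzyme for no effect and no enzyme buffer wells for full effect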
Target sequence (Q9BQF6 706-1050 limits assumed): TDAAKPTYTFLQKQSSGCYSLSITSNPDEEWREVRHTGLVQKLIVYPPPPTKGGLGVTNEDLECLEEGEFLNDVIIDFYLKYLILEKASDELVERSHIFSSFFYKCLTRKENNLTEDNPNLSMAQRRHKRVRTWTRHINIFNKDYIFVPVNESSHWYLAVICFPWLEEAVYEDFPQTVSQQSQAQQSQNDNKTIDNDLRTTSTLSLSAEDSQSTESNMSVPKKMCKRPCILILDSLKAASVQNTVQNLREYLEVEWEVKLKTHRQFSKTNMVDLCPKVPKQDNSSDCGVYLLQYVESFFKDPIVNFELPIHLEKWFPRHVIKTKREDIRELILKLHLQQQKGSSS
Apaf-1 inh conf2 = Apaf-1 inhibition, single-dose confirmed | shares compounds with Apaf-1 inh | AID 504614 | 25% of 1,800 active | reconstituted apoptosome, caspase-3 DEVD-Rh110 fluorescence | inhibition, % at 20 µM;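 active = mean inhibition of at least 40% at 20 µM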;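 also: plate controls were DMSO wells for no effect and DEVD-CHO caspase inhibitor control wells for full effect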
Rh110 interf inh = Rh110 signal interference in Apaf-1 inhibitor counter-screen | shares compounds with Apaf-1 inh | Rh110 fluorescence interference, quenched caspase reaction | activation (fluorescence interference), % at 20 µM | 1,800 tested, under 10 active;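 active = signal rise of 40% or more at 20 µM, treated as a fluorescence artifact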
Fluor interf inh = counter-screen for Apaf-1 inhibitors: fluorescence interference, dose response | 460 tested, under 10 active | shares compounds with Apaf-1 inh | IC50, µM | fluorescence interference counterscreen, Apaf-1 assay format; call rule not given here
* hit, by the source's call; i = inactive; x = no result given. This is a sample that favours compounds with a hit; in the whole collection about 2.9% have one here.

SMILES	Apaf-1 inh	SENP8 block-1	SENP1 inh	SENP6 inh	SENP8 block-2	SENP7 block	Apaf-1 inh conf2	Rh110 interf inh	others
CCOc1ccc2nc(NC(=O)C3(C)CC3(Br)Br)sc2c1 (stereo unspecified)	8.3	0.8	-0.6	-16.8	21.7	0.8	x	x
Cc1ccc(S(=O)(=O)C(C#N)c2nc3ccccc3nc2N2CCCC2)cc1 (stereo unspecified)	77.2*	77.2*	-17.6	73.3*	i	41.9	20.5	6.0
CCc1nnc(NC(=O)c2ccc(S(=O)(=O)N3CCCCC3)cc2)s1	54.7*	-6.3	-2.0	-37.5	4.1	-12.9	15.9	2.3
CC1CC2(CCCCC2)N2C(=O)C(=O)c3cccc1c32 (stereo unspecified)	41.0*	3.9	0.2	-6.5	1.4	6.0	40.7*	4.6	Fluor interf inh=>100
Clc1ccc(C=NN2CCCCCC2)cc1Cl	x	x	-0.2	x	-0.2	x	x	x
CN(C)c1ccc(C(=O)c2ccccc2)cc1	6.0	8.8	3.0	20.7	-28.0	10.3	x	x
O=C(/C=C/c1ccccc1Cl)Nc1ccc2c(c1)C(=O)NC2=O	-9.7	-7.9	-2.7	8.2	-382.6	4.9	x	x
O=C(Nc1ccccc1Cl)c1ccccc1Cl	3.5	-10.1	1.4	-7.7	15.0	11.5	x	x
COc1ccc2nc(C)cc(N/N=C/c3ccc(F)cc3)c2c1	49.6*	-13.3	-6.1	9.0	-310.1	-2.8	11.9	5.1
COc1ccccc1CNC(=O)[C@H](C)NC(=O)C1CCN(C(=O)[C@@H](N)Cc2ccccc2)CC1	-10.4	3.1	0.6	-18.6	18.5	-3.8	x	x
CC1(C)Cc2cccc(OCC(=O)N3CCN(c4cccc(Cl)c4)CC3)c2O1	15.4	2.0	1.0	-1.3	16.4	-3.8	x	x
Clc1ccc(COn2c(-c3ccc(Cl)cc3)nc3ccccc32)cc1	21.8	4.1	2.0	18.4	-0.3	-5.2	x	x
N#Cc1c(NCCO)nc(NCc2ccccc2)c2c1CCN(Cc1ccccc1)C2	60.0*	13.5	x	31.8	x	20.4	24.8	12.3
CN(CCc1ccccc1)C(=O)c1ccc(NC(=O)Cc2ccc(NC(=O)C3CCN(S(=O)(=O)c4cccc([N+](=O)[O-])c4)CC3)cc2)cc1	x	x	1.9	x	10.7	x	x	x
O=C(CS(=O)(=O)c1cn(CC(=O)N2CCOCC2)c2ccccc12)Nc1ccccc1F	7.1	7.6	1.0	-6.3	17.5	-0.6	x	x
COc1ccc(C(CNC(=O)c2cc3c(s2)CCC(C)C3)N2CCCC2)cc1 (stereo unspecified)	60.6*	0.9	-11.0	-3.0	-45.2	5.1	35.2	9.2
CCOc1ccc2nc(C(C)O)[nH]c2c1 (stereo unspecified)	-3.3	-1.8	1.4	-1.6	-4.8	2.6	x	x
COc1cc2c(cc1OC)CN(C(=O)CN1C(=O)c3ccc([N+](=O)[O-])cc3C1=O)CC2	5.1	-0.4	3.8	18.7	17.8	11.5	x	x
COC(=O)c1ccc(N=NN2CCCCCC2)cc1	15.9	1.5	3.3	25.9	20.8	-5.6	x	x
COc1cc(S(=O)(=O)N2CCN(Cc3ccc4c(c3)OCO4)CC2)ccc1NC(C)=O	4.2	-7.4	2.2	-3.7	11.5	-9.8	x	x
O=C(NCCCN1CCCCCC1)c1cc2c(=O)oc3ccccc3c2s1	40.5*	-1.7	-12.2	-12.0	-82.8	-0.8	11.4	6.0
CCOC(=O)c1c(NC(=O)CN2CCN(C(=O)c3ccco3)CC2)sc2c1CCCC2	47.9*	2.7	-0.9	-1.1	8.5	3.5	7.5	10.3
O=C1CCC(=O)N1c1ccc(CSc2nc3ccccc3[nH]2)cc1	-0.7	-20.2	0.1	-4.5	10.8	-5.4	x	x
Cc1cc(C)c2nc(N(CCCN(C)C)C(=O)c3ccc4c(c3)CCCC4)sc2c1	42.2*	-14.6	x	-22.1	x	14.1	21.1	11.8
COc1cccc(-c2[nH]nc3c2C(c2ccsc2)C(C#N)=C(N)O3)c1 (stereo unspecified)	60.0*	16.9	-42.0	29.1	-4.6	22.3	11.3	3.9
SMILES	Apaf-1 inh	SENP8 block-1	SENP1 inh	SENP6 inh	SENP8 block-2	SENP7 block	Apaf-1 inh conf2	Rh110 interf inh	others
C[C@H](CO)N1C[C@H](C)[C@@H](CN(C)Cc2ccc(-c3ccccc3)cc2)Oc2c(NC(=O)Cc3ccccc3)cccc2C1=O	43.4*	-14.7	2.2	-9.3	11.1	-10.3	26.1	-6.7
C[C@@H]1CN([C@@H](C)CO)C(=O)c2cc(NC(=O)Nc3ccc(F)cc3)ccc2O[C@@H]1CN(C)Cc1ccc(Oc2ccccc2)cc1	41.8*	7.2	2.1	-0.4	-50.6	-3.1	11.1	10.3
Cc1nc2sccn2c(=O)c1CCN1CCC(=C(c2ccc(F)cc2)c2ccc(F)cc2)CC1	42.3*	-2.2	-3.1	20.4	-59.7	0.9	18.8	8.5
Cc1cc(N(CCO)CCO)ccc1N=Nc1cc(F)ccc1F	40.4*	5.7	8.1	20.2	35.1	1.2	21.7	14.5
Cc1cc2c(c(CO)c1CCO)C(=O)[C@@H](C)[C@@H]2O	8.7	1.9	1.2	-2.7	10.9	4.6	x	x
COc1cc(/C=N/N=C(N)N)ccc1OCc1ccc(Cl)cc1	40.1*	-27.0	0.2	-38.2	25.5	-11.7	13.4	6.7
CCN(CC(=O)Nc1ccc(NC(C)=O)cc1)C(=O)c1c(C)nn(Cc2ccc(C)cc2)c1Cl	x	x	2.5	x	2.8	x	x	x
CCN1CCN(Cc2ccc(NC(=O)c3cc(NC(=O)c4cncc(-c5cccs5)c4)cc(OC)c3)cc2C(F)(F)F)CC1	67.9*	-3.5	-4.3	7.0	-54.3	3.6	34.3	-2.0
COC(=O)c1ccc(CNC(=O)COC(=O)c2ccccc2-c2ccccc2)cc1	24.4	-2.1	2.3	-11.1	10.8	8.3	x	x
CCCN(CC(=O)Nc1ccccc1C)C(=O)c1sc2ccccc2c1Cl	60.6*	5.2	-0.3	4.2	5.7	2.5	44.0*	12.1	Fluor interf inh=>100
O=C1C(c2ccccc2)=NCCN1C(c1ccc(F)cc1)c1nc2ccccc2[nH]1 (stereo unspecified)	x	x	1.0	x	7.7	x	x	x
C/C(=N\NC(=O)Cc1cc(=O)[nH][nH]1)c1cccc([N+](=O)[O-])c1	51.4*	5.1	1.4	42.8	14.2	24.1	10.7	-2.4
CN(C)C(=O)CCc1ccc2c3c([nH]c2c1)[C@]1(CCC2CCCC2)[C@@H](C(=O)N2CCOCC2)C[C@H](CC(=O)NCCC2=CCCCC2)C(=O)N1CC3	30.9	x	-2.2	x	1.3	6.3	x	x
Cn1c(C(=O)NCCN2CCCCCC2)cc2c(=O)n(C)c3ccccc3c21	43.0*	-4.1	-22.5	-8.5	-173.3	-9.2	18.9	7.9
COc1cc(-c2ccc(NC(C)=O)c(OC)c2)ccc1NC(C)=O	-8.0	0.4	2.7	4.0	16.8	2.5	x	x
